From ChEMBL document CHEMBL3046733, “Comparative toxicity of selected organophosphate insecticides against resistant and susceptible clones of the greenbug, Schizaphis graminum (Homoptera: aphididae)” (J Agric Food Chem, 2000)
In brackets after ≈: the same amount, converted by molar mass.

Experiments:
Schizaphis graminum [1] = assay: Resistance index, ratio of LC50 for organophosphate-resistant clone of Schizaphis graminum OR2 adult or last-instar nymphs to LC50 for organophosphate-susceptible clone of Schizaphis graminum OSS adult or last-instar nymphs; type: functional; parameters: reference not given here
Schizaphis graminum [2] = assay: Resistance index, ratio of LC50 for organophosphate-resistant clone of Schizaphis graminum OR1 adult or last-instar nymphs to LC50 for organophosphate-susceptible clone of Schizaphis graminum OSS adult or last-instar nymphs; type: functional; parameters: reference not given here
Schizaphis graminum [3] = assay: Insecticidal activity against organophosphate-resistant clone of Schizaphis graminum OR1 adult or last-instar nymphs assessed as insect mortality after 8 hr; type: functional; details: OR1, 8 h
Schizaphis graminum [4] = assay: Insecticidal activity against organophosphate-resistant clone of Schizaphis graminum OR2 adult or last-instar nymphs assessed as insect mortality after 8 hr; type: functional; details: OR2, 8 h
Schizaphis graminum [5] = assay: Insecticidal activity against organophosphate-susceptible clone of Schizaphis graminum OSS adult or last-instar nymphs assessed as insect mortality after 8 hr; type: functional
Acetylcholinesterase [6] = molecular target: T1, Acetylcholinesterase (Schizaphis graminum, UniProt Q9BMJ1); assay: Inhibition of AChE in organophosphate-resistant clone of Schizaphis graminum OR2 adult or last-instar nymphs homogenates assessed as bimolecular rate constant pre-incubated with compound for 2 min at 25 degC before addition of ATC and DTNB solution
T1 sequence (Q9BMJ1 whole entry): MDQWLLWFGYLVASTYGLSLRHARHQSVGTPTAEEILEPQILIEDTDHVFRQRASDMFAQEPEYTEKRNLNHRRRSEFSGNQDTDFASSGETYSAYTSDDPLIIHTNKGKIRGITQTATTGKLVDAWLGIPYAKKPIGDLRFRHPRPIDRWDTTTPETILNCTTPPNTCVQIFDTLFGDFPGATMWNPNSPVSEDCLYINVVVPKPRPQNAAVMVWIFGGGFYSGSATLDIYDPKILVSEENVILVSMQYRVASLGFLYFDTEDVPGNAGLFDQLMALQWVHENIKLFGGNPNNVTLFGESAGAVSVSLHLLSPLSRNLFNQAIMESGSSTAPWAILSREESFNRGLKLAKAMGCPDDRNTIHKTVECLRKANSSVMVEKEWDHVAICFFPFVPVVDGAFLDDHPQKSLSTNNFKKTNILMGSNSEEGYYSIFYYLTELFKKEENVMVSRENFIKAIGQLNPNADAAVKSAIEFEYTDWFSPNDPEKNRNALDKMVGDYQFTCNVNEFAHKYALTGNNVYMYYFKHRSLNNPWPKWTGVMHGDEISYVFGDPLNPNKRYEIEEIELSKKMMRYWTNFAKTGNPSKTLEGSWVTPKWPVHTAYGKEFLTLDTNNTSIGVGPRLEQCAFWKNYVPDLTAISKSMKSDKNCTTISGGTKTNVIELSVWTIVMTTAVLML
In short: (§1)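 Clones mass-reared on whole sorghum plants (hybrid NC+ 160) at 25 ± 2 °C with a 16:8 h L/D photoperiod. Greenbug AChE was preincubated with an organophosphate oxon inhibitor for 2 min at 25 °C. Residual AChE activity was then measured as a percentage of an inhibitor-free control.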

[7] = molecular target: Acetylcholinesterase (Schizaphis graminum) (UniProt Q9BMJ1); assay: Resistance index, ratio of bimolecular rate constant Ki for AChE in rganophosphate-resistant clone of Schizaphis graminum OR2 to bimolecular rate constant Ki for AChE in organophosphate-susceptible clone of Schizaphis graminum OSS
Sequence of Acetylcholinesterase (Schizaphis graminum) (Q9BMJ1 as listed by the source): as the sequence (Q9BMJ1 whole entry) above

Acetylcholinesterase [8] = molecular target: T1, Acetylcholinesterase; assay: Inhibition of AChE in organophosphate-resistant clone of Schizaphis graminum OR1 adult or last-instar nymphs homogenates assessed as bimolecular rate constant pre-incubated with compound for 2 min at 25 degC before addition of ATC and DTNB solution; in short: as §1
[9] = molecular target: Acetylcholinesterase (Schizaphis graminum) (UniProt Q9BMJ1); assay: Resistance index, ratio of bimolecular rate constant Ki for AChE in rganophosphate-resistant clone of Schizaphis graminum OR1 to bimolecular rate constant Ki for AChE in organophosphate-susceptible clone of Schizaphis graminum OSS
Acetylcholinesterase [10] = molecular target: T1, Acetylcholinesterase; assay: Inhibition of AChE in organophosphate-susceptible clone of Schizaphis graminum OSS adult or last-instar nymphs homogenates assessed as bimolecular rate constant pre-incubated with compound for 2 min at 25 degC before addition of ATC and DTNB solution; in short: as §1

Compound	RatioLC50 (Schizaphis graminum [1])	RatioLC50 (Schizaphis graminum [2])	LC50 (Schizaphis graminum [3]) [µg/mL]	LC50 (Schizaphis graminum [4]) [µg/mL]	LC50 (Schizaphis graminum [5]) [µg/mL]	Ki (Acetylcholinesterase [6]) [M⁻¹ min⁻¹]	Ratio [7]	Ki (Acetylcholinesterase [8]) [M⁻¹ min⁻¹]	Ratio [9]	Ki (Acetylcholinesterase [10]) [M⁻¹ min⁻¹]
CCOP(=S)(OCC)Oc1nc(Cl)c(Cl)cc1Cl [CHLORPYRIFOS]	53.8	10.6	0.39 (≈ 1.11 µM)	1.96 (≈ 5.59 µM)	0.036 (≈ 0.103 µM)					
COP(=O)(OC)Oc1ccc([N+](=O)[O-])cc1 [DIMETHYL 4-NITROPHENYL PHOSPHATE]						1.3	2.2	1.35	2.1	2.9
CCOP(=S)(OCC)SCCSCC [DISULFOTON]	93.7	39.6	6.37 (≈ 23.2 µM)	15.1 (≈ 55 µM)	0.16 (≈ 0.583 µM)					
COP(=S)(OC)Oc1ccc([N+](=O)[O-])cc1 [METHYL PARATHIONE]	41.3	11.1	0.34 (≈ 1.29 µM)	1.27 (≈ 4.83 µM)	0.031 (≈ 0.118 µM)					
CNC(=O)CSP(=O)(OC)OC [Omethoate]	30.6	38.9	8.01 (≈ 37.6 µM)	6.28 (≈ 29.5 µM)	0.21 (≈ 0.985 µM)	1.33	3.5	1.24	3.8	4.62
CCOP(=O)(OCC)Oc1ccc([N+](=O)[O-])cc1 [PARAOXON]						0.72	2	0.81	1.8	1.42
CCOP(=S)(OCC)Oc1ccc([N+](=O)[O-])cc1 [PARATHION]	326.9	40.8	8.07 (≈ 27.7 µM)	64.8 (≈ 222 µM)	0.2 (≈ 0.687 µM)					
CCOP(=O)(OCC)SCCSCC [demeton S]						2.68	1.3	2.62	1.3	3.45
CCSCCSP(=O)(OC)OC [demeton-S-methyl]						4.35		4.11		6.04
